This is an account of results in ChEMBL document CHEMBL2086280, “Structure and bioactivity of steroidal saponins isolated from the roots of Chamaelirium luteum (false unicorn)” (J Nat Prod, 2012).

Assay [1] concerns NFF. In words: Cytotoxicity against human NFF cells after 6 days by SRB assay. The class given is cell-based. The conditions noted are these: 144 h. The procedure, abridged:
(§1)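 Seeded at 3000−5000 cells/well and exposed for 6 days to compounds diluted from 10 mg/mL DMSO stocks. The top final concentration was 50 μg/mL, carrying 0.5% DMSO final. Cells were ethanol-fixed and stained with sulforhodamine, with absorbance read at 540 nm against untreated controls. IC50 was interpolated from plots of percent control absorbance versus dose.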

The test system of assay [2] is HeLa. In words: Cytotoxicity against human HeLa cells after 6 days by SRB assay. The class given is functional, cell-based. The note with it: 144 h. The procedure, abridged: as §1
A general note: In SRB staining, fixed cells bind dye roughly in proportion to their protein.

The test system of assay [3] is HT-29. The experiment in a line: Cytotoxicity against human HT-29 cells after 6 days by SRB assay. The format is functional, cell-based. The conditions noted are these: HT-29, 144 h. The procedure, abridged: as §1
Assay [4] deals with MCF7. The experiment in a line: Cytotoxicity against human MCF7 cells after 6 days by SRB assay. The format is functional, cell-based. The conditions noted are these: MCF7, 144 h. The method, boiled down: as §1
The test system of assay [5] is MM96L. In words: Cytotoxicity against human MM96L cells after 6 days by SRB assay. The class given is functional, cell-based. The conditions noted are these: 144 h. The procedure, abridged: as §1
The subject of assay [6] is K562. In words: Cytotoxicity against human K562 cells after 6 days by MTS assay. The conditions noted are these: K562, 144 h. Background: Formazan colour is commonly taken as a measure of viable cells.

Converted amounts (≈) assume the structure as drawn.

Consider `CC(C)[C@H](O)[C@H](O)C[C@@H](C)[C@H]1[C@@H](O)C[C@H]2[C@@H]3C[C@@H](O)[C@H]4C[C@@H](O)CC[C@]4(C)[C@H]3CC[C@]12C`, for which the half-inhibitory concentration (IC50) (as a rule, the concentration at which inhibition is half-maximal) came out at 22 µg/mL (≈ 48.6 µM) in assay [1]; 12 µg/mL (≈ 26.5 µM) in assay [2]; 11 µg/mL (≈ 24.3 µM) in assay [3]; 13 µg/mL (≈ 28.7 µM) in assay [4]; 8.5 µg/mL (≈ 18.8 µM) in assay [5]; 7 µg/mL (≈ 15.5 µM) in assay [6].

Regarding `CC(C)[C@H](O)[C@H](O)C[C@@H](C)[C@H]1[C@@H](O[C@@H]2O[C@H](CO)[C@@H](O)[C@H](O)[C@H]2O)C[C@H]2[C@@H]3CC(=O)[C@H]4C[C@@H](O[C@@H]5O[C@H](CO[C@@H]6O[C@H](CO)[C@@H](O)[C@H](O)[C@H]6O)[C@@H](O)[C@H](O)[C@H]5O)CC[C@]4(C)[C@H]3CC[C@]12C`, the concentration for half-maximal inhibition (IC50) in assay [1], in assay [2], in assay [3], in assay [4], in assay [5] and in assay [6] was over 50 µg/mL throughout.

As for `C[C@@H](CO)CC[C@H](O)[C@@H](C)[C@H]1[C@@H](O)C[C@H]2[C@@H]3CC=C4C[C@@H](O)CC[C@]4(C)[C@H]3CC[C@]12C`, the IC50 in assay [1], in assay [2], in assay [3], in assay [4], in assay [5] and in assay [6] was over 50 µg/mL in each case.

`CC(C)[C@H](O[C@@H]1O[C@H](C)[C@H](O)[C@H](O)[C@H]1O)[C@H](O)C[C@@H](C)[C@H]1[C@@H](O)C[C@H]2[C@@H]3C[C@@H](O)[C@H]4C[C@@H](O[C@@H]5O[C@H](CO[C@@H]6O[C@H](CO)[C@@H](O)[C@H](O)[C@H]6O)[C@@H](O)[C@H](O)[C@H]5O)CC[C@]4(C)[C@H]3CC[C@]12C` [CHAMAELIROSIDE B]: the concentration for half-maximal inhibition (IC50) in assay [1], in assay [2], in assay [3], in assay [4], in assay [5] and in assay [6] was over 50 µg/mL in each case.

Consider `CC(C)[C@H](O)[C@H](O)C[C@@H](C)[C@H]1[C@@H](O)C[C@H]2[C@@H]3C[C@@H](O)[C@H]4C[C@@H](O[C@@H]5O[C@H](CO[C@@H]6O[C@H](CO)[C@@H](O)[C@H](O)[C@H]6O)[C@@H](O)[C@H](O)[C@H]5O)CC[C@]4(C)[C@H]3CC[C@]12C` [CHAMAELIROSIDE A], for which the half-inhibitory concentration (IC50) in assay [1], in assay [2], in assay [3], in assay [4], in assay [5] and in assay [6] was over 50 µg/mL each time.

Turning to `CC(C)[C@H](O)[C@H](O)C[C@@H](C)[C@H]1[C@@H](O)C[C@H]2[C@@H]3CC(=O)[C@H]4C[C@@H](O[C@@H]5O[C@H](CO[C@@H]6O[C@H](CO)[C@@H](O)[C@H](O)[C@H]6O)[C@@H](O)[C@H](O)[C@H]5O)CC[C@]4(C)[C@H]3CC[C@]12C`, the 50% inhibitory concentration (IC50) in assay [1], in assay [2], in assay [3], in assay [4], in assay [5] and in assay [6] was over 50 µg/mL each time.

As to `C[C@H](CC[C@H](O)[C@@H](C)[C@H]1[C@@H](O)C[C@H]2[C@@H]3CC=C4C[C@@H](O[C@@H]5O[C@H](CO)[C@@H](O)[C@H](O)[C@H]5O)CC[C@]4(C)[C@H]3[C@H](O)C[C@]12C)CO[C@@H]1O[C@H](CO)[C@@H](O)[C@H](O)[C@H]1O` [HELOSIDE A], the half-inhibitory concentration (IC50) in assay [1], in assay [2], in assay [3], in assay [4], in assay [5] and in assay [6] was over 50 µg/mL throughout.

As to `C[C@@H](CO)CC[C@@H](O)[C@@H](C)[C@H]1[C@@H](O)C[C@H]2[C@@H]3CC=C4C[C@@H](O)CC[C@]4(C)[C@H]3CC[C@]12C`, the half-inhibitory concentration (IC50) in assay [1], in assay [2], in assay [3], in assay [4], in assay [5] and in assay [6] was over 50 µg/mL throughout.

For the compound `CC(=O)OC[C@H](C)CC[C@@H](OC(C)=O)[C@@H](C)[C@H]1[C@@H](OC(C)=O)C[C@H]2[C@@H]3CC=C4C[C@@H](OC(C)=O)CC[C@]4(C)[C@H]3CC[C@]12C`, the IC50 in assay [1] worked out at 13 µg/mL (≈ 21.6 µM); in assay [2] it was 13 µg/mL (≈ 21.6 µM); in assay [3], 6.5 µg/mL (≈ 10.8 µM); in assay [4], 7.5 µg/mL (≈ 12.4 µM); in assay [5], 4.5 µg/mL (≈ 7.47 µM); in assay [6], 8.5 µg/mL (≈ 14.1 µM).

As to `CC(=O)O[C@@H]1[C@H](O)[C@@H](O)[C@H](O[C@@H](C(C)C)[C@H](O)C[C@@H](C)[C@H]2[C@@H](O)C[C@H]3[C@@H]4C[C@@H](O)[C@H]5C[C@@H](O[C@@H]6O[C@H](CO[C@@H]7O[C@H](CO)[C@@H](O)[C@H](O)[C@H]7O)[C@@H](O)[C@H](O)[C@H]6O)CC[C@]5(C)[C@H]4CC[C@]23C)O[C@@H]1C` [CHAMAELIROSIDE C], the IC50 in assay [1], in assay [2], in assay [3], in assay [4], in assay [5] and in assay [6] was over 50 µg/mL throughout.

With `CC(C)[C@H](O[C@@H]1O[C@H](C)[C@H](O)[C@H](O)[C@H]1O)[C@H](O)C[C@@H](C)[C@H]1[C@@H](O)C[C@H]2[C@@H]3CC(=O)[C@H]4C[C@@H](O[C@@H]5O[C@H](CO[C@@H]6O[C@H](CO)[C@@H](O)[C@H](O)[C@H]6O)[C@@H](O)[C@H](O)[C@H]5O)CC[C@]4(C)[C@H]3CC[C@]12C`, the IC50 in assay [1], in assay [2], in assay [3], in assay [4], in assay [5] and in assay [6] was over 50 µg/mL throughout.

Regarding `CC(C)[C@@H]1OC(C)(C)O[C@@H]1C[C@@H](C)[C@H]1[C@@H](O)C[C@H]2[C@@H]3C[C@@H](O)[C@H]4C[C@@H](O)CC[C@]4(C)[C@H]3CC[C@]12C`, the concentration for half-maximal inhibition (IC50) in assay [1] is 10 µg/mL (≈ 20.3 µM); in assay [2], 4.3 µg/mL (≈ 8.73 µM); in assay [3] it was 3.5 µg/mL (≈ 7.1 µM); in assay [4] it was 5 µg/mL (≈ 10.1 µM); in assay [5], 5 µg/mL (≈ 10.1 µM); in assay [6] it was 8.5 µg/mL (≈ 17.3 µM).

Take `CC(C)[C@H](O)[C@H](O)C[C@@H](C)[C@H]1[C@@H](O[C@@H]2O[C@H](CO)[C@@H](O)[C@H](O)[C@H]2O)C[C@H]2[C@@H]3C[C@@H](O)[C@H]4C[C@@H](O[C@@H]5O[C@H](CO[C@@H]6O[C@H](CO)[C@@H](O)[C@H](O)[C@H]6O)[C@@H](O)[C@H](O)[C@H]5O)CC[C@]4(C)[C@H]3CC[C@]12C` [CHAMAELIROSIDE E]: the IC50 in assay [1], in assay [2], in assay [3], in assay [4], in assay [5] and in assay [6] was over 50 µg/mL each time.

`CC(=O)O[C@H]1CC[C@@]2(C)C(=CC[C@H]3[C@@H]4C[C@H](OC(C)=O)[C@H]([C@H](C)C(=O)CC[C@@H](C)CO)[C@@]4(C)CC[C@@H]32)C1`: the IC50 was determined as 2 µg/mL (≈ 3.87 µM) in assay [1]; 2.8 µg/mL (≈ 5.42 µM) in assay [2]; 0.8 µg/mL (≈ 1.55 µM) in assay [3]; 0.8 µg/mL (≈ 1.55 µM) in assay [4]; 1 µg/mL (≈ 1.94 µM) in assay [5]; 1.7 µg/mL (≈ 3.29 µM) in assay [6].

On to `CC(=O)OC[C@H](C)CC[C@H](OC(C)=O)[C@@H](C)[C@H]1[C@@H](OC(C)=O)C[C@H]2[C@@H]3CC=C4C[C@@H](OC(C)=O)CC[C@]4(C)[C@H]3CC[C@]12C`, for which the half-inhibitory concentration (IC50) was 12 µg/mL (≈ 19.9 µM) in assay [1]; 16 µg/mL (≈ 26.5 µM) in assay [2]; 4.5 µg/mL (≈ 7.47 µM) in assay [3]; 11 µg/mL (≈ 18.2 µM) in assay [4]; 3.5 µg/mL (≈ 5.81 µM) in assay [5]; 4.5 µg/mL (≈ 7.47 µM) in assay [6].

In the case of `C[C@@H](CO)CC[C@H](O)[C@@H](C)[C@H]1[C@@H](O)C[C@H]2[C@@H]3CC=C4C[C@@H](O)CC[C@]4(C)[C@H]3[C@H](O)C[C@]12C` [HELOGENIN], the half-inhibitory concentration (IC50) in assay [1], in assay [2], in assay [3], in assay [4], in assay [5] and in assay [6] was over 50 µg/mL each time.

For `C[C@@H]1CC[C@@]2(OC1)O[C@H]1C[C@H]3[C@@H]4CC=C5C[C@@H](O)CC[C@]5(C)[C@H]4CC[C@]3(C)[C@H]1[C@@H]2C` [DISOGENIN], the IC50 in assay [1], in assay [2], in assay [3], in assay [4], in assay [5] and in assay [6] was over 50 µg/mL throughout.

In the case of `CC(C)[C@H](O)[C@H](O)C[C@@H](C)[C@H]1[C@@H](O)C[C@H]2[C@@H]3CC(=O)[C@H]4C[C@@H](O)CC[C@]4(C)[C@H]3CC[C@]12C`, the IC50 stood at 17 µg/mL (≈ 37.7 µM) in assay [1]; 15 µg/mL (≈ 33.3 µM) in assay [2]; 13 µg/mL (≈ 28.8 µM) in assay [3]; 15 µg/mL (≈ 33.3 µM) in assay [4]; 4.5 µg/mL (≈ 9.99 µM) in assay [5]; 5 µg/mL (≈ 11.1 µM) in assay [6].
